Assay outcomes as filed in PubChem.
H69AR inhibit: proliferation blockers of H69AR lung cancer cells, primary screen, cell-based, human, 86K library. H69AR lung tumor viability, ATP luminescence, 72 h; stronger effect = lower value. viability, % at 10 µM. hit rate 6% among 85,000;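 active = viability at or below 40%; inactive = viability above 40%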;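 note: multidrug resistant small cell line overexpressing MRP-1 efflux transporter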
PTEN del growth: growth suppression of PTEN-null HCT116, primary screen, cell-based, CellTiter-Glo; HCT116 PTEN-null viability, 60 h; stronger effect = lower value; viability, % at 10 µM; hit rate 1.2% among 140,000; AID 827, 2007;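 active = viability at or below a set limit, 4 SD under the median of all tested compounds, cut at about 3.7% in these data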;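 note: PTEN knockout HCT116 line with beta catenin targeted HCT116 as companion control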
HCT116 bCat-KO: primary screen for growth suppressors in beta-catenin knockout HCT116 cells (colon tumor, human). HCT116 beta-catenin knockout viability, CellTiter-Glo, 60 h; stronger effect = lower value. viability, % at 10 µM. hit rate 1.5% among 140,000. AID 818, 2007;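 active = viability at or under a set limit, the compound median less 4 SD, cut at about 6% in these data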
HUVEC inhibit: inhibitors of HUVEC proliferation, primary screen, cell-based, 384-well | CellTiter-Glo luminescence, 72 h; stronger effect = lower value | viability, % at 10 µM (by protocol) | hit rate 1.1% among 86,000 | AID 648, 2007;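 active = viability at or below 30%; inactive = viability above 30%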
Lung fibro prol: antiproliferative effect on LL 47 fibroblasts – human, LL 47 cells, CellTiter-Glo luminescence, primary screen; LL 47 human lung fibroblast viability, ATP luminescence; stronger effect = lower value; viability, % at 10 µM; hit rate 1.1% among 85,000; AID 719, 2007;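 active = viability at or below 50% in the single dose screen; inactive = viability above 50%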;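 note: compound exposure lasted 72 h before the ATP readout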
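Material: human lung fibroblast line LL 47, low passage; Evaluation: viability percentage against median untreated-cell control; Buffer or medium: 15% FBS in IMEM; Incubation: 72 h compound exposure at 37 °C after overnight plating; Dosing: 0.1% DMSO in all compound wells; Measured by: CellTiter-Glo luminescence.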
A number is an active result; i = inactive; nt = no result shown. The sample as a whole holds a higher share of hits than the screen did.

SMILES	H69AR inhibit	PTEN del growth	HCT116 bCat-KO	HUVEC inhibit	Lung fibro prol
Cc1ccc(OCC(=O)Sc2ccc(C)cc2)cc1	16.9	i	i	i	i
CC(=O)OCCNc1cc(N2CCN(C)CC2)c2noc3c2c1C(=O)c1ccccc1-3	nt	i	i	nt	nt
CCN1CCN(c2ncc(C(=O)Nc3cc(Cl)ccc3OC)c3ccccc23)CC1	12	i	i	19	i
COc1cccc2sc(N3CCN(c4nc5ccccc5s4)CC3)nc12	3.2	2.4	1.8	26	i
COc1ccc2c3c(cccc13)C(=O)N(O)C2=O	nt	i	i	nt	nt
c1ccc(-n2ncc3c(NCc4ccco4)ncnc32)cc1	28	i	i	i	i
COC(=O)c1cc(=O)n(Cc2ccc3c(c2)OCO3)c(=Nc2ccccc2)s1	12	i	i	i	i
Cc1ccc(C)c(N2CCN(C(=O)CCCOc3cc(=O)n(C)c4ccccc34)CC2)c1	2.8	i	i	i	i
O=c1[nH]c(=O)n(Cc2ccco2)c2c1C(C(F)(F)F)(C(F)(F)F)N=C(C1CCCCC1)N2	i	i	i	i	i
O=C(Nc1cc([N+](=O)[O-])ccc1Cl)C1CC1	nt	i	i	nt	nt
O=C(Nc1ccc(N2CCOCC2)cc1)Nc1ccc2nc(-c3ccco3)c(-c3ccco3)nc2c1	9.5	i	i	22.3	i
CCCC1(CCC)NC(=O)N(CC(=O)Nc2ccccc2OC)C1=O	i	i	i	i	15
Cc1c(Br)cc(C(=O)OC2CCN(C)CC2)c(C)c1C	3.8	i	i	i	i
O=C(Nc1cccc(Cl)c1)c1cc(S(=O)(=O)NCCc2ccc(Cl)cc2)ccc1F	nt	i	i	nt	nt
O=C(Cn1nnc(-c2ccccc2NC(=O)c2cccs2)n1)Nc1ccccc1	15	i	i	i	i
Cc1ccc(C(=O)Nc2ccc([N+](=O)[O-])cn2)o1	nt	i	i	nt	nt
CCOC(=O)C1=C(CSc2nc3ccccc3s2)NC(=O)NC1c1cc(C)ccc1C (stereo not drawn)	nt	i	i	nt	nt
COc1cccc(C2CC(=O)Nc3cc4c(cc32)OCCO4)c1OC(C)C (stereo not drawn)	27	i	i	i	i
CC1CCCN(C(=O)CSc2cnc3ccccc3n2)C1 (stereo not drawn)	nt	i	i	nt	nt
COc1ccc(CNC(=O)c2c(C)oc3c2C(=O)c2ccccc2C3=O)cc1	nt	1.3	1.3	nt	nt
CCCCCCCC(=O)Nc1ccc(C(=O)N/N=C/c2cccc([N+](=O)[O-])c2)cc1	nt	1.7	1.5	nt	nt
Cc1c(Cc2ccc3c(c2)OCO3)sc(NC(=O)C(C)(C)C)c1C#N	38.3	i	i	i	i
CC(NC(=O)c1ccc(F)cc1)c1ccccc1 (stereo not drawn)	nt	i	i	nt	nt
O=C1c2[nH]nc(-c3ccccc3O)c2C(c2ccc(F)cc2)N1Cc1ccco1 (stereo not drawn)	1.8	i	i	i	i
CCOC(=O)C1=C(CSc2nc3ccccc3s2)NC(=O)NC1c1ccc(OC)cc1 (stereo not drawn)	nt	i	5.7	nt	nt
SMILES	H69AR inhibit	PTEN del growth	HCT116 bCat-KO	HUVEC inhibit	Lung fibro prol
Cc1c(C(=O)NCc2cccnc2)oc2ccc(S(=O)(=O)N3CCCCCC3)cc12	i	i	i	i	i
CC(C)OCCCNC(=O)c1ccncc1	i	i	i	i	i
COc1ccc(NC(=O)c2cc(-c3cc(C)cc(C)c3O)n[nH]2)cc1Cl	21.1	i	i	i	i
COc1ccc(-c2oc(NC(=O)CSc3ncn[nH]3)c(C#N)c2-c2ccc(OC)cc2)cc1	29	i	i	i	i
COc1cc(C=NCC2OCCc3ccccc32)cc(OC)c1 (stereo not drawn)	nt	i	i	nt	nt
Cc1cc2nc(NC3=NCN(Cc4ccc5c(c4)OCO5)CN3)nc(C)c2cc1C	23	nt	nt	i	49
COc1cc(/C=C/C(=O)c2ccc(C)cc2)ccc1OCC#N	nt	2.0	5.6	nt	nt
CCOC(=O)C1CCCN(c2nc3ccccc3nc2C(C#N)C(=O)OCC)C1 (stereo not drawn)	i	i	i	i	i
CCSc1nnc(NC(=O)CCNS(=O)(=O)c2cc(Br)cnc2N)s1	39	i	i	i	i
CCN(CC(=O)NC(C)C)Cc1nc2sc3c(c2c(=O)[nH]1)CCC3	37	i	i	i	i
COc1ccc(-c2nc(N)nc(C)c2Oc2ccccc2Br)c(O)c1	23.2	i	i	i	i
CN(C(=O)Nc1ccccc1)C1CCS(=O)(=O)C1 (stereo not drawn)	i	i	i	i	i
